Experimental findings from ChEMBL document CHEMBL1921719, “Synthesis and activity study of phosphonamidate dipeptides as potential inhibitors of VanX” (Bioorg Med Chem Lett, 2011) are described below.

Molecules are shown by their SMILES. pIC50, pKi: −log10 of the molar value. ≈ marks a conversion by molar mass, not a printed value.

For assay [1], the system named is Staphylococcus aureus. Description: Antibacterial activity against Staphylococcus aureus ATCC 25923 after 24 hrs by macrodilution broth method. In kind it is functional. Conditions: ATCC 25923, 24 h. The method, boiled down: (§1)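 CLSI tube macrodilution broth method, with MIC as the read-out. Test strains were S. aureus ATCC 25923 and two clinical MRSA isolates. Cultures of about 10⁸ CFU/ml in Mueller–Hinton medium and phosphonamidate (2 mM stock in ddH₂O) were added in sequence to a vancomycin dilution series from 128 down to 0.125. Tubes were incubated for 24 h at 37 °C.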

The subject of assay [2] is Staphylococcus aureus. Description: Antibacterial activity against methicillin-resistant Staphylococcus aureus isolate 1 after 24 hrs by macrodilution broth method. In kind it is functional. The note with it: isolate 1, 24 h. In a few lines: as §1
Assay [3] relates to Staphylococcus aureus. The experiment in a line: Antibacterial activity against methicillin-resistant Staphylococcus isolate 2 after 24 hrs by macrodilution broth method. The note with it: isolate 2, 24 h. In kind it is functional. The method, boiled down: as §1
The nature of assay [4]: Inhibition of VanX using D-Ala-D-Ala as substrate preincubated for 30 mins before substrate addition measured after 150 secs by UV-Vis spectrometry. In a few lines: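 The enzyme was recombinant VanX, expressed as an MBP fusion in E. coli BL21(DE3) at 30 °C with 1 mM IPTG induction for 75 min. It was purified on amylose resin, eluted with 20 mM Tris pH 7.6, 10 mM maltose and 200 mM NaCl. Thrombin then cleaved off the MBP, followed by a Q-Sepharose step. IC₅₀ was determined by a previously reported method.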

For assay [5], the system named is Staphylococcus aureus. The experiment in a line: Antibacterial activity against Staphylococcus aureus ATCC 25923 after 24 hrs by macrodilution broth method relative to untreated control. It counts as functional.
Assay [6] is described as follows: Partial competitive inhibition of VanX.

Turning to `CC(C)[C@@H](NP(=O)(O)[C@H](C)N)C(=O)O`, the minimum inhibitory concentration (MIC) was 2 µg/mL (≈ 8.92 µM) in the assay on Staphylococcus aureus [1], 1 µg/mL (≈ 4.46 µM) against Staphylococcus aureus [2] and 2 µg/mL (≈ 8.92 µM) in the assay with Staphylococcus aureus [3]. In assay [4], this compound showed a pIC50 of 2.95.
Take `CC(C)C[C@@H](NP(=O)(O)[C@H](C)N)C(=O)O`: the MIC was 2 µg/mL (≈ 8.4 µM) in the assay on Staphylococcus aureus [1], 1 µg/mL (≈ 4.2 µM) in the assay on Staphylococcus aureus [2] and 2 µg/mL (≈ 8.4 µM) against Staphylococcus aureus [3]. Further, the pIC50 in assay [4] is 2.55.
For `C[C@H](N)P(=O)(O)NCC(=O)O`, the values for the minimum inhibitory concentration (MIC) in the assay on Staphylococcus aureus [1], in the assay on Staphylococcus aureus [2] and against Staphylococcus aureus [3] were 0.25 µg/mL (≈ 1.37 µM), 1 µg/mL (≈ 5.49 µM) and 1 µg/mL (≈ 5.49 µM), respectively. In addition, the “fold change (FC)” value in the assay on Staphylococcus aureus [5] is 8. Moreover, in assay [4], the negative-log IC50 (pIC50) is 3.41.
In turn, `C[C@H](N)P(=O)(O)N[C@H](C)C(=O)O` had a pKi in assay [6] of 4.44. The results for the minimal inhibitory concentration (MIC) against Staphylococcus aureus [1], in the assay on Staphylococcus aureus [2] and against Staphylococcus aureus [3] were 2 µg/mL (≈ 10.2 µM), 1 µg/mL (≈ 5.1 µM) and 2 µg/mL (≈ 10.2 µM), respectively. In assay [4], this compound had a pIC50 of 3.15.
Consider `C[C@H](N)P(=O)(O)N[C@H](Cc1ccccc1)C(=O)O`, for which the minimum inhibitory concentration (MIC) in the assay with Staphylococcus aureus [1] is 2 µg/mL (≈ 7.35 µM); in the assay on Staphylococcus aureus [2] it was 1 µg/mL (≈ 3.67 µM); in the assay on Staphylococcus aureus [3], 2 µg/mL (≈ 7.35 µM). The compound further gave a negative logarithm of the IC50 (pIC50) in assay [4] of 2.38.

For orientation: MIC means the lowest concentration found to suppress growth. Low values mean greater potency, high ones weaker potency. For orientation: pIC50 means the IC50 on a negative log10 scale, so that one unit is a factor of ten. Higher therefore signals a low IC50. As usually defined, the pKi is −log10 of the Ki, conventionally taken in molar units.
